From ChEMBL document CHEMBL1121853, “New antiarrhythmic agents. 7. 2,3-Diaminopropionanilides” (J Med Chem, 1981)

Key:
Mus musculus [1] = species: Mus musculus; assay: Effective dose of compound that evoked CNS toxicity in mice in the form of ataxia; type: functional
Summary of the method: (§1)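 Mice dosed subcutaneously, groups of 10. Over a 20-min period they were watched for ataxia, convulsions, loss of righting reflex or death, then each was placed in chloroform-vapor-saturated air until respiration ceased. ED50 with 95% Fieller limits for protection against tachycardia, ataxia and convulsions, calculated by Berkson's logit chi-square method.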

Mus musculus [2] = species: Mus musculus; assay: Effective dose of compound that evoked CNS toxicity in mice in the form of convulsions; type: functional; summary of the method: as §1
Mus musculus [3] = species: Mus musculus; assay: Effective dose of compound that protects mice against chloroform induced tachycardia; type: functional; summary of the method: as §1
[4] = Lethal dose of compound evaluated by administering intraperitoneally to female CRCD mice; type: toxicity, organism-based; details: mouse, in vivo, ip
Summary of the method: (§2)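 Female CRCD mice (20–25 g), in groups, given compound dissolved in isotonic saline or distilled water, either by tail-vein (iv) or intraperitoneal injection. Doses expressed as base. LD50 and 95% confidence limits calculated by the minimum logit chi-square method.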

Rattus norvegicus [5] = assay: Anesthetic activity of compound (0.125%) was evaluated by duration of sciatic nerve block; type: functional
Summary of the method: (§3)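 Rat sciatic nerve block: 0.2 mL of test solution (concentration as base, with 1:100 000 epinephrine) injected into the mid-thigh around the sciatic nerve trunk, both hind limbs. Five rats per concentration, so up to 10 blocks. Animals examined at frequent intervals for onset of and recovery from motor block. Duration given as mean ± standard deviation.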

Rattus norvegicus [6] = assay: Anesthetic activity of compound (0.25%) was evaluated by duration of sciatic nerve block; type: functional; summary of the method: as §3
Rattus norvegicus [7] = assay: Anesthetic activity of compound (0.5%) was evaluated by duration of sciatic nerve block; type: functional; summary of the method: as §3
Rattus norvegicus [8] = assay: Anesthetic activity of compound (1.0%) was evaluated by duration of sciatic nerve block; type: functional; summary of the method: as §3
Rattus norvegicus [9] = assay: Anesthetic activity of compound (2.0%) was evaluated by duration of sciatic nerve block
Mus musculus [10] = assay: CNS toxicity expressed as percent of convulsions evoked in mice at a dose of 79.4 mg/kg; Inactive; type: functional
Mus musculus [11] = assay: CNS toxicity expressed as percent of ataxia evoked in mice at a dose of 79.4 mg/kg; type: functional
Mus musculus [12] = assay: Percent protection against chloroform induced tachycardia in mice at 79.4 mg/kg; Inactive; type: functional
Mus musculus [13] = assay: CNS toxicity expressed as percent of convulsions evoked in mice at a dose of 200 mg/kg; Inactive; type: functional
Mus musculus [14] = assay: CNS toxicity expressed as percent of ataxia evoked in mice at a dose of 200 mg/kg; Inactive; type: functional
Mus musculus [15] = assay: Percent protection against chloroform induced tachycardia in mice at 200 mg/kg; Inactive; type: functional
Mus musculus [16] = assay: Percent protection against chloroform induced tachycardia in mice at 398 mg/kg; type: functional
Rattus norvegicus [17] = assay: Anesthetic activity of compound (0.125%) was evaluated by duration of sciatic nerve block; NB= no blocks (0/10); type: functional, organism-based; summary of the method: as §3
Rattus norvegicus [18] = assay: Anesthetic activity of compound (0.25%) was evaluated by duration of sciatic nerve block; NB= no blocks (0/10); type: functional, organism-based; summary of the method: as §3
Mus musculus [19] = assay: Percent protection against chloroform induced tachycardia in mice at 15.8 mg/kg; Inactive; type: functional
[20] = Lethal dose of compound evaluated by administering intravenously to female CRCD mice; type: toxicity, organism-based; details: mouse, in vivo, iv; summary of the method: as §2
Mus musculus [21] = assay: CNS toxicity expressed as percent of convulsions evoked in mice at a dose of 100 mg/kg; type: functional
Mus musculus [22] = assay: CNS toxicity expressed as percent of ataxia evoked in mice at a dose of 100 mg/kg; type: functional
Mus musculus [23] = assay: Percent protection against chloroform induced tachycardia in mice at 100 mg/kg; type: functional
Mus musculus [24] = assay: CNS toxicity expressed as percent of convulsions evoked in mice at a dose of 631 mg/kg; type: functional
Mus musculus [25] = assay: CNS toxicity expressed as percent of ataxia evoked in mice at a dose of 631 mg/kg; type: functional
Mus musculus [26] = assay: Percent death against chloroform induced tachycardia in mice at 631 mg/kg; type: functional
Summary of the method: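 Mice in groups of 10, dosed subcutaneously, then watched for 20 min for ataxia, convulsions, loss of righting reflex or death. Survivors were placed individually in chloroform-vapour-saturated air until respiration ceased. Percent of animals dead at the single dose was recorded alongside protection, ataxia and convulsion counts.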

Mus musculus [27] = assay: Percent protection against chloroform induced tachycardia n mice at 631 mg/kg; Inactive; type: functional
Mus musculus [28] = assay: CNS toxicity expressed as percent of ataxia evoked in mice at a dose of 10 mg/kg; type: functional
Mus musculus [29] = assay: CNS toxicity expressed as percent of ataxia evoked in mice at a dose of 50.1 mg/kg; type: functional

SMILES	ED50 (Mus musculus [1]) [mg/kg]	ED50 (Mus musculus [2]) [mg/kg]	ED50 (Mus musculus [3]) [mg/kg]	LD50 [4] [mg/kg]	Duration (Rattus norvegicus [5]) [min]	Duration (Rattus norvegicus [6]) [min]	Duration (Rattus norvegicus [7]) [min]	Duration (Rattus norvegicus [8]) [min]	other results
Cc1cccc(C)c1NC(=O)C(CN(C)C)N(C)C (centres undefined)	16	23	17	–	–	–	–	–	–
CCN(CC)CC(C(=O)Nc1ccc(OC)cc1C)N(CC)CC (centres undefined)	–	–	–	102	162	151	157	150	Duration (Rattus norvegicus [9]): 184 min
Cc1cccc(C)c1NC(=O)C(CN1CCOCC1)N1CCOCC1 (centres undefined)	–	–	–	–	72	72	102	138	Convulsions (Mus musculus [10]): 0%; Ataxia (Mus musculus [11]): 100%; Protection (Mus musculus [12]): 10%; Duration (Rattus norvegicus [9]): 193 min
CCCN(CC)CC(C(=O)Nc1ccc(OC)cc1C)N(CC)CCC (centres undefined)	–	–	–	66	96	107	227	–	–
Cc1cccc(C)c1NC(=O)C(CN1CCCC1)N1CCCC1 (centres undefined)	12	12	14	–	–	–	–	–	–
Cc1cccc(C)c1NC(=O)C1CNCCN1 (centres undefined)	–	–	–	–	–	–	–	–	Convulsions (Mus musculus [13]): 0%; Ataxia (Mus musculus [14]): 0%; Protection (Mus musculus [15]): 10%
CCOc1ccc(NC(=O)C(CN(C)C)N(C)C)cc1OCC (centres undefined)	199	317	–	–	–	–	83	133	Protection (Mus musculus [16]): 50%; Duration (Rattus norvegicus [17]): No blocks; Duration (Rattus norvegicus [18]): No blocks; Duration (Rattus norvegicus [9]): 147 min
C=CCN(C)CC(C(=O)Nc1c(C)cccc1C)N(C)CC=C (centres undefined)	13	17	–	–	–	–	–	–	Protection (Mus musculus [19]): 30%
CCN(CC)CC(C(=O)Nc1cccc(OC)c1)N(CC)CC (centres undefined)	–	–	–	–	77	87	100	145	LD50 [20]: 20 mg/kg; Convulsions (Mus musculus [21]): 0%; Ataxia (Mus musculus [22]): 0%; Protection (Mus musculus [23]): 60%; Duration (Rattus norvegicus [9]): 265 min
CCCN(CC)CC(C(=O)Nc1ccccc1OC)N(CC)CCC (centres undefined)	–	–	–	–	80	116	260	–	LD50 [20]: 11 mg/kg
C#CCN(C)CC(C(=O)Nc1c(C)cccc1C)N(C)CC#C (centres undefined)	–	–	–	–	–	–	–	–	Convulsions (Mus musculus [24]): 40%; Ataxia (Mus musculus [25]): 40%; Death (Mus musculus [26]): 40%; Protection (Mus musculus [27]): 0%
Cc1cccc(C)c1NC(=O)C(C)N (centres undefined) [TOCAINIDE]	146	–	250	–	–	–	44	79	LD50 [20]: 94 mg/kg
COCCN(C)CC(C(=O)Nc1c(C)cccc1C)N(C)CCOC (centres undefined)	4.3	5.1	2.6	–	–	–	–	–	–
Cc1cccc(C)c1NC(=O)C(CN(C)C(C)C)N(C)C(C)C (centres undefined)	6	9.3	6.1	–	–	–	–	–	–
CCN(CC)CCC(=O)Nc1c(C)cccc1C	52	–	69	–	–	110	146	184	–
CCOc1ccccc1NC(=O)C(CN(CC)CC)N(CC)CC (centres undefined)	–	–	–	81	140	138	176	–	–
CCN(C)CC(C(=O)Nc1c(C)cccc1C)N(C)CC (centres undefined)	–	12	13	–	–	–	–	–	Ataxia (Mus musculus [28]): 100%
CCN(CC)CC(=O)Nc1c(C)cccc1C [LIDOCAINE]	42	–	61	–	–	102	123	162	–
CCN(CC)CC(C(=O)Nc1ccccc1OC)N(CC)CC (centres undefined)	–	65	81	70	–	91	66	178	Ataxia (Mus musculus [29]): 40%; Duration (Rattus norvegicus [9]): 184 min
CCCN(CC)C(CC)C(=O)Nc1c(C)cccc1C (centres undefined) [ETIDOCAINE]	–	–	–	56	156	222	279	–	LD50 [20]: 7 mg/kg
CCN(CC)CC(C(=O)Nc1cc(C)ccc1OC)N(CC)CC (centres undefined)	96	137	106	81	94	125	166	273	–
CCOc1ccccc1NC(=O)C(CN(C)CC)N(C)CC (centres undefined)	–	–	–	94	78	105	136	189	–
